The subject of series [1] is macrophages. To be noted: ref [22]; cited from earlier work.
The test system of series [2] is 4T1 mouse mammary carcinoma. Nature of the series: In vivo homing to 4T1 orthotopic breast tumors. To be noted: 5 min, 15 min or 1 h after IV injection, IF. The method, boiled down:
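4T1 tumors came from 1 × 10⁶ cells in 100 μL PBS injected into the mammary fat pad of female BALB/c mice. FAM-labelled test peptide was given IV, 100 μL of 1 mg/mL in PBS, and circulated 5 min, 15 min or 1 h before PBS perfusion. Fixed frozen sections were blocked in 1% BSA/0.1% Triton X-100 for 1 h at RT. Primaries (1:200) ran overnight at 4 °C, secondaries (1:200) 1 h at RT, with anti-CD31 for vessels. DAPI mounting, confocal imaging.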

Series [3] relates to bovine serum albumin (BSA). Nature of the series: Binding to control protein BSA.

Bridges are numbered along the chain shown (N, C = ends). Where no end group is shown, it is not given here. FAM = carboxyfluorescein; Ahx = NCCCCCC(=O)O

With “Biotinylated CRV: Biotinylated CRV (CRVLRSGSC; disulfide 1-9; also: biotin, position not given here)”, the “Inhibition of FAM-CRV binding to macrophages” value in series [1] was “inhibits the binding of FAM-CRV to macrophages”. As for “GGSGGSKG ({FAM-Ahx}-GGSGGSKG-OH) [FAM-GGS]”, in series [2], the “Accumulation in tumors over time” value is “little accumulation in tumors”. For the same substance, in series [3], the “Binding to BSA” value is “neither peptide bound”.

These data come from paper PMC6500479 (Journal of controlled release : official journal of the …, 2019).
